How the values were obtained:
Homo sapiens [1] = species on record: Homo sapiens; test: Selectivity ratio of IC50 for human recombinant DAGLalpha over Ki for human recombinant CB2 receptor
[2] = Inhibition of MAGL-mediated [14C]2-arachidonoyl glycerol hydrolysis to [3H]arachidonic acid in african green monkey COS cell cytosolic fraction by scintillation counting; assay type: cell-based, Chlorocebus aethiops; details: in the assay text read “[3H]2-arachidonoyl glycerol” for “[14C]2-arachidonoyl glycerol”
Outline: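 The 10000g cytosolic fraction of COS-7 cells, taken as the MAGL source, was incubated with 2-[3H]arachidonoylglycerol (1.0 mCi/mmol, 25 µM) in 50 mM Tris-HCl, pH 7.0, for 20 min at 37 °C. Products were separated by TLC. [3H]arachidonic acid was quantified by scintillation counting as the measure of activity.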

[3] = target: T1, Fatty-acid amide hydrolase 1 (Rattus norvegicus, UniProt P97612); test: Inhibition of FAAH-mediated [14C]anandamide hydrolysis in rat brain membrane; assay type: cell membranes
T1 sequence (P97612 whole entry): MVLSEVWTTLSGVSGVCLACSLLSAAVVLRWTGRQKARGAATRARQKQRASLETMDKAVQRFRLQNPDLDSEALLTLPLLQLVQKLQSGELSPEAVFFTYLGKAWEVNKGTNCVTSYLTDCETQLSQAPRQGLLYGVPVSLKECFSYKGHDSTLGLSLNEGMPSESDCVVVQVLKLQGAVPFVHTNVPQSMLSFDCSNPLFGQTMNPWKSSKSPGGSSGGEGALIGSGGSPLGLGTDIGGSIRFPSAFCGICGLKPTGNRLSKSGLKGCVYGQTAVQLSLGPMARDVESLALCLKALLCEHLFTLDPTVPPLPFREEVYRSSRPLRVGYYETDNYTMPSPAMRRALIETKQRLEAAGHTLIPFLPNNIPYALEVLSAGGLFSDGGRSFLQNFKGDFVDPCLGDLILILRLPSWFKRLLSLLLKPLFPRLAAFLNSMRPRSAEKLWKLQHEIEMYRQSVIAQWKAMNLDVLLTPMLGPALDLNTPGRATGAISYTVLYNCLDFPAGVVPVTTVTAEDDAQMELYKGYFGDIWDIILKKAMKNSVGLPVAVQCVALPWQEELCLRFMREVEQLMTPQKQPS
Outline: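 The mixture was extracted with 2 volumes of CHCl3/CH3OH 1/1. [14C]ethanolamine in the aqueous phase was measured by scintillation counting.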

[4] = Selectivity ratio of IC50 for human recombinant DAGLalpha over IC50 for rat brain membrane FAAH
Cannabinoid receptor 2 = Cannabinoid receptor 2 (Homo sapiens, UniProt P34972); test: Displacement of [3H]CP-55940 from human recombinant CB2 receptor expressed in HEK293 cells by scintillation counting; assay type: cell-based
Cannabinoid receptor 2, sequence (P34972 whole entry): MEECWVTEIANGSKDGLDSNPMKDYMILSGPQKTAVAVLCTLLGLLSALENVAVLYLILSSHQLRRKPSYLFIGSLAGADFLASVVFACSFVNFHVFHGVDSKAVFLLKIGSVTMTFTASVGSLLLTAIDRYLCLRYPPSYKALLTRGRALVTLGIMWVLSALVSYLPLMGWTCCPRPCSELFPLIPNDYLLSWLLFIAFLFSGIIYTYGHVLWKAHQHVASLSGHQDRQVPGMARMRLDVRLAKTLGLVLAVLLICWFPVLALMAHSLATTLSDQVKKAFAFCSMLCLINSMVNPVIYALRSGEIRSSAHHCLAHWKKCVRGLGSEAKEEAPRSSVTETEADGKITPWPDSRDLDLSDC

[5] = target: T2, Diacylglycerol lipase-alpha (Homo sapiens, UniProt Q9Y4D2); test: Inhibition of human recombinant DAGL-alpha-mediated sn-1-[14C]oleoyl-2-arachidonoyl-glycerol hydrolysis to 2-AG overexpressed in african green monkey COS7 cell membrane by scintillation counting; assay type: cell membranes, COS-7
T2 sequence (Q9Y4D2 whole entry): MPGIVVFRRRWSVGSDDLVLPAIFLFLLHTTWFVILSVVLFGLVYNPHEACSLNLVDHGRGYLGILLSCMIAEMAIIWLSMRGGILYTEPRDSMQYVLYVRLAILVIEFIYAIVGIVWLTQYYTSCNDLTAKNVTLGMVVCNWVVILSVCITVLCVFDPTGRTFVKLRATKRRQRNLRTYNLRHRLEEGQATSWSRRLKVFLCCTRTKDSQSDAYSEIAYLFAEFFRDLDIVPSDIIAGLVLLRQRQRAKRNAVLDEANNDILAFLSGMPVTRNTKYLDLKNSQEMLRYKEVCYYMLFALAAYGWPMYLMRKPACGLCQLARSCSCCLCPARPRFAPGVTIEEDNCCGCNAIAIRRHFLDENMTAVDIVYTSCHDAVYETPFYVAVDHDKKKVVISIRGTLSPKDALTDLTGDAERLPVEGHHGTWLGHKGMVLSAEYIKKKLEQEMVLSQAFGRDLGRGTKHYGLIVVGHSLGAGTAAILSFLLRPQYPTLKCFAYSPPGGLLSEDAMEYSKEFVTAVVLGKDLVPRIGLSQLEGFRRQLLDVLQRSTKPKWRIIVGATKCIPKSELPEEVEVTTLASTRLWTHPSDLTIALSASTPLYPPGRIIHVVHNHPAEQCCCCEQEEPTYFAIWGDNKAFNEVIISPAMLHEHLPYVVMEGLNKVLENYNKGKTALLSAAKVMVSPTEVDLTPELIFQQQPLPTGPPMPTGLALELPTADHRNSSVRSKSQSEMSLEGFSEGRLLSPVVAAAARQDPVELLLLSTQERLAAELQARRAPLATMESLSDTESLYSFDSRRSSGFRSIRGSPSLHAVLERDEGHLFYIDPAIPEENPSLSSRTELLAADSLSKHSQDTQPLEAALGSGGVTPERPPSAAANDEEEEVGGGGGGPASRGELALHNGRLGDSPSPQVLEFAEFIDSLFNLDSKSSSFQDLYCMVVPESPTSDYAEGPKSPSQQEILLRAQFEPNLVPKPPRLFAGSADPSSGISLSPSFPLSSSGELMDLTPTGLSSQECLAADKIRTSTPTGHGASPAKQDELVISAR

[6] = Selectivity ratio of IC50 for human recombinant DAGLalpha over IC50 for african green monkey MAGL
Cannabinoid receptor 1 = Cannabinoid receptor 1 (Homo sapiens, UniProt P21554); test: Displacement of [3H]CP-55940 from human recombinant CB1 receptor expressed in HEK293 cells by scintillation counting; assay type: cell-based
Cannabinoid receptor 1, sequence (P21554 whole entry): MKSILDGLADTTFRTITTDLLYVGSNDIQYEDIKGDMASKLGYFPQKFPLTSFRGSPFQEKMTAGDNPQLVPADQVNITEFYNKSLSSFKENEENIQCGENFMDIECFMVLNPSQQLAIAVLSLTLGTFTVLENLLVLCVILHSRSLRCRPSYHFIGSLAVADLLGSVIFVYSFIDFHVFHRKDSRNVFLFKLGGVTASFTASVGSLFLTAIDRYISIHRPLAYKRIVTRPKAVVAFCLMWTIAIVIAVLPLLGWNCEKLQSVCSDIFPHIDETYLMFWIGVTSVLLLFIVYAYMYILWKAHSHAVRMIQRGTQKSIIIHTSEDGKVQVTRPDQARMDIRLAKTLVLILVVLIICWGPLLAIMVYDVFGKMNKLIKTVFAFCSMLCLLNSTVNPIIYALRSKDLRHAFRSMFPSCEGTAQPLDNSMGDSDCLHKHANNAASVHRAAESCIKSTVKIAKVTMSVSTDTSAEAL

Homo sapiens [7] = species on record: Homo sapiens; test: Selectivity ratio of IC50 for human recombinant DAGLalpha over Ki for human recombinant CB1 receptor
[8] = Inhibition of ionomycin-induced stimulation of 2-AG biosynthesis in mouse N18TG2 cells at 1 uM; assay type: functional
Outline: (§1)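 Confluent mouse N18TG2 neuroblastoma cells attached to dishes were incubated for 20 min at 37 °C in medium containing 3 µM ionomycin, with vehicle or test compound. The reaction was stopped with ice-cold methanol and lipids were extracted three times with CHCl₃. Lyophilized lipids were assayed for 2-AG by isotope-dilution LC-MS. Values are % change in 2-AG levels versus vehicle (means ± SEM, N = 3).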

[9] = Inhibition of ionomycin-induced stimulation of 2-AG biosynthesis in mouse N18TG2 cells at 0.3 uM; assay type: functional; outline: as §1
[10] = Selectivity ratio of IC50 for african green monkey MAGL over Ki for human recombinant CB1 receptor
[11] = Selectivity ratio of IC50 for african green monkey MAGL over IC50 for human recombinant DAGLalpha
[12] = Enhancement of ionomycin-induced stimulation of 2-AG biosynthesis in mouse N18TG2 cells at 1.5 uM; assay type: functional; outline: as §1
[13] = Selectivity ratio of IC50 for african green monkey MAGL over IC50 for rat brain membrane FAAH
[14] = Selectivity ratio of IC50 for african green monkey MAGL over Ki for human recombinant CB2 receptor

IC50 [2] [µM]	IC50 [3] [µM]	Ki (Cannabinoid receptor 2) [µM]	IC50 [5] [µM]	Ki (Cannabinoid receptor 1) [µM]	Compound	other results
> 10	6.6	> 10	0.43	8.6	CCCCCCCCCCC[C@@H](C[C@@H]1OC(=O)[C@H]1CCCCCC)OC(=O)[C@@H](NC(C)=O)[C@@H](C)CC	Ratio (Homo sapiens [1]): 15; Ratio IC50 [4]: 15; Ratio IC50 [6]: 15; Ratio (Homo sapiens [7]): 15
> 10	> 50		> 25		CCCCCCCCCCC[C@@H](C[C@@H]1OC(=O)[C@H]1CCCCCC)OC(=O)CNC(=O)OCc1ccccc1	
1.7	> 50	> 10	0.8	2.3	CCCCCCCCCCC[C@@H](C[C@@H]1OC(=O)[C@H]1CCCCCC)OC(=O)CNC(C)=O	
3.5	> 50	> 10	0.1	2.6	CCCCCCCCCCC[C@@H](C[C@@H]1OC(=O)[C@H]1CCCCCC)OC(=O)[C@@H]1CCC(=O)N1	Ratio (Homo sapiens [1]): 15; Ratio IC50 [4]: 15; Ratio IC50 [6]: 15; Ratio (Homo sapiens [7]): 15
> 10	> 50		> 25		CCCCCCCCCCC[C@@H](C[C@@H]1OC(=O)[C@H]1CCCCCC)OC(=O)[C@H](CC(C)C)NC(=O)OCc1ccccc1	
> 10	> 50		25		CCCCCCCCCCC[C@@H](C[C@@H]1OC(=O)[C@H]1CCCCCC)OC(=O)[C@@H](N)Cc1ccccc1	
> 10	> 50		25		CCCCCCCCCCC[C@H](O)C[C@@H]1OC(=O)[C@H]1CCCCCC	
> 10	> 50		> 25		CCCCCCCCCCC[C@@H](C[C@@H]1OC(=O)[C@H]1CCCCCC)OC(=O)[C@@H](N)CC(C)C	
> 10	> 50	> 10	0.46	8.4	CCCCCCCCCCC[C@@H](C[C@@H]1OC(=O)[C@H]1CCCCCC)OC(=O)[C@@H](NC(C)=O)C(C)C	Ratio (Homo sapiens [1]): 15; Ratio IC50 [4]: 15; Ratio IC50 [6]: 15; Ratio (Homo sapiens [7]): 15
> 10	> 50		> 25		CCCCCCCCCCC[C@@H](C[C@@H]1OC(=O)[C@H]1CCCCCC)OC(=O)[C@H](CC(C)C)NC(=O)OC(C)(C)C	
> 10	3.4	7.4	1.1	1.7	CCCCCCCCCCC[C@@H](C[C@@H]1OC(=O)[C@H]1CCCCCC)OC(=O)[C@@H]1CCCN1C=O	
> 10	> 50		25		CCCCCCCCCCC[C@@H](C[C@@H]1OC(=O)[C@H]1CCCCCC)OC(=O)[C@H](Cc1ccccc1)NC=O	

More lines, now with the values behind:

Compound	IC50 [2] [µM]	IC50 [3] [µM]	Ki (Cannabinoid receptor 2) [µM]	IC50 [5] [µM]	Ki (Cannabinoid receptor 1) [µM]	other results
CCCCCCCCCCC[C@@H](C[C@@H]1OC(=O)[C@H]1CCCCCC)OC(=O)[C@H](Cc1ccccc1)NC(=O)OCc1ccccc1	> 10	> 50		> 25		
CCCCCCCCCCC[C@@H](C[C@@H]1OC(=O)[C@H]1CCCCCC)OC(=O)CCC(C)C	> 10	10.4		> 25		
CCCCCCCCCCC[C@@H](C[C@@H]1OC(=O)[C@H]1CCCCCC)OC(=O)CCNC=O	0.4	> 50	6.4	0.6	1.9	
CCCCCCCCCCC[C@@H](C[C@@H]1OC(=O)[C@H]1CCCCCC)OC(=O)[C@@H](CC(C)C)NC=O	> 10					
CCCCCCCCCCC[C@@H](C[C@@H]1OC(=O)[C@H]1CCCCCC)OC(=O)[C@H](CC(C)C)NC=O [ORLISTAT]	> 10		> 10		2.5	inhibition at 1 µM [8]: 79.8%
CCCCCCCCCCC[C@@H](C[C@@H]1OC(=O)[C@H]1CCCCCC)OC(=O)[C@@H](CC(C)C)NC(=O)OCc1ccccc1	> 10	> 50		> 25		
CCCCCCCCCCC[C@@H](C[C@@H]1OC(=O)[C@H]1CCCCCC)OC(=O)[C@H](C)NC=O	1	> 50	> 10	0.043	3.1	Ratio (Homo sapiens [1]): 23; Ratio IC50 [4]: 23; Ratio IC50 [6]: 23; Ratio (Homo sapiens [7]): 23
CCCCCCCCCCC[C@@H](C[C@@H]1OC(=O)[C@H]1CCCCCC)OC(=O)[C@@H](NC=O)[C@@H](C)CC	> 10	> 50	> 10	0.016	6	Ratio (Homo sapiens [1]): 23; inhibition at 0.3 µM [9]: 57.3%; Ratio IC50 [4]: 23; Ratio IC50 [6]: 23; Ratio (Homo sapiens [7]): 23
CCCCCCCCCCC[C@@H](C[C@@H]1OC(=O)[C@H]1CCCCCC)OC(=O)[C@@H](NC=O)C(C)C	> 10	> 50	> 10	0.035	5.7	Ratio (Homo sapiens [1]): 23; Ratio IC50 [4]: 23; Ratio IC50 [6]: 23; Ratio (Homo sapiens [7]): 23
CCCCCCCCCCC[C@@H](C[C@@H]1OC(=O)[C@H]1CCCCCC)OC(=O)CNC=O	0.41	3	> 10	2.8	> 10	Ratio [10]: 7; Ratio IC50 [11]: 7; Activity [12]: 55%; Ratio IC50 [13]: 7; Ratio [14]: 7

Source: ChEMBL document CHEMBL1142489, “Tetrahydrolipstatin analogues as modulators of endocannabinoid 2-arachidonoylglycerol metabolism” (J Med Chem, 2008)
